The source made the active and inactive calls. The rule behind the calls is not given here.
Columns and labels:
SH-SY5Y [1] = experiment: Induction of cell differentiation in human SH-SY5Y cells assessed as neural-like differentiation at 10 uM after 6 days using beta3-tubulin and NF200 staining by microscopic analysis; type: functional, cell-based
Summary of the method: (§1)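 SH-SY5Y grown on BME-coated glass coverslips at 1×10⁴ cells/cm², treated from 24 h for 6 days, medium changed every 48 h. Controls were untreated cells and RA 10 microM. Cells fixed in 4% PFA, immunostained overnight at 4 °C for βIII-tubulin and NF200, and counterstained with Hoechst. Imaged at 20×; immunoreactive area normalized to cell number, mean ± SD.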

[2] = Cytotoxicity against human SH-SY5Y cells after 24 hrs by MTT assay
SH-SY5Y [3] = experiment: Cytotoxicity against human SH-SY5Y cells at 10 uM after 48 hrs by MTT assay; type: functional, cell-based
SH-SY5Y [4] = experiment: Cytotoxicity against human SH-SY5Y cells at 10 uM after 72 to 96 hrs by MTT assay; type: functional, cell-based
[5] = Cytotoxicity against human SH-SY5Y cells assessed as doubling time at 10 uM after 24 to 72 hrs by trypan blue exclusion assay (reference value: 34.9 hrs); type: functional
SH-SY5Y [6] = experiment: Cytotoxicity against human SH-SY5Y cells assessed as doubling time at 10 uM after 24 to 96 hrs by trypan blue exclusion assay (reference value: 34.9 hrs); type: functional, cell-based
SH-SY5Y [7] = experiment: Cytotoxicity against human SH-SY5Y cells at 7.5 uM after 72 to 96 hrs by MTT assay; type: functional, cell-based
SH-SY5Y [8] = experiment: Cytotoxicity against human SH-SY5Y cells assessed as doubling time at 7.5 uM after 24 to 96 hrs by trypan blue exclusion assay (reference value: 34.9 hrs); type: functional, cell-based
[9] = Cytotoxicity against human SH-SY5Y cells assessed as doubling time at 7.5 uM after 24 to 72 hrs by trypan blue exclusion assay (reference value: 34.9 hrs); type: functional
SH-SY5Y [10] = experiment: Induction of cell differentiation in human SH-SY5Y cells assessed as neural-like differentiation at 7.5 uM after 6 days using beta3-tubulin and NF200 staining by microscopic analysis; type: functional, cell-based; summary of the method: as §1

SMILES	Activity (SH-SY5Y [1])	IC50 [2]	Activity (SH-SY5Y [3])	Activity (SH-SY5Y [4])	Time [5]	Activity (SH-SY5Y [6])	Activity (SH-SY5Y [7])	Activity (SH-SY5Y [8])	Time [9]	Activity (SH-SY5Y [10])
CC1=C(/C=C/C(C)=C/C=C/C(C)=C/C(=O)O)C(C)(C)CCC1	Active									
CC1=C(/C=C/C(C)=C\CNC(=O)/C=C2/CC(=O)N2)C(C)(C)CCC1	Active	35 µM	Active	Active	51.25 h	inactive				
CSN1C(=O)CC1CC/C=C/C(=O)Nc1ccccc1 (stereo not drawn)		10 µM					Active	inactive	39 h	inactive
CC1=C(/C=C/C(C)=C/CNC(=O)/C=C2/CC(=O)N2)C(C)(C)CCC1	Active	38 µM	Active	Active	39.78 h	inactive				

Reference: ChEMBL document CHEMBL3085771, “Azetidinone-retinoid hybrids: synthesis and differentiative effects” (Eur J Med Chem, 2013)
